The values below come from ChEMBL document CHEMBL4627400, “Discovery of Dihydropyrrolo[1,2-a]pyrazin-3(4H)-one-Based Second-Generation GluN2C- and GluN2D-Selective Positive Allosteric Modulators (PAMs) of the N-Methyl-d-Aspartate (NMDA) Receptor” (J Med Chem, 2020).

In series [1] the target is Glutamate NMDA receptor; Grin1/Grin2c (Rattus norvegicus) (UniProt P35439+Q00961). Description: Positive allosteric modulation of recombinant rat GluN1a/GluN2C receptor expressed in Xenopus laevis oocytes assessed as increase in glycine/L-glutamate-induced channel current at 30 uM by two-electrode voltage clamp method relative to control. Type of series: cell-based. The essentials: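 Oocytes expressing rat GluN1/GluN2C or GluN2D, held at −40 mV in HEPES-buffered Ba2+ solution, pH 7.4, 23 °C. Current given as percent of agonist-alone response. Doubling concentration is the concentration giving 2-fold response; reported as […] log. 6–19 oocytes from 2–3 frogs.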

The target in series [2] is Ionotropic glutamate receptor NMDA 1/2D (Rattus norvegicus) (UniProt P35439+Q62645). Put plainly: Positive allosteric modulation of recombinant rat GluN1a/GluN2D receptor expressed in Xenopus laevis oocytes assessed as increase in glycine/L-glutamate-induced channel current at 30 uM by two-electrode voltage clamp method relative to control. Type of series: cell-based. In short, it runs like this: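 Oocytes expressing rat GluN1/GluN2C or GluN2D, held at −40 mV in HEPES-buffered Ba2+ solution, pH 7.4, 23 °C. […] Current given as percent of agonist-alone response. […] Doubling concentration is the concentration giving 2-fold response; reported as […] log. 6–19 oocytes from 2–3 frogs.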

Series [3] has as its target Glutamate NMDA receptor; Grin1/Grin2a (Rattus norvegicus, UniProt P35439+Q00959). Put plainly: Positive allosteric modulation of recombinant rat GluN1a/GluN2A receptor expressed in Xenopus laevis oocytes assessed as increase in glycine/L-glutamate-induced channel current at 10 to 30 uM by two-electrode voltage clamp method relative to control. It is filed as cell-based. In short, it runs like this: (§1)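 TEVC at −40 mV, 23 °C, in 90 NaCl/1 KCl/0.5 BaCl/0.005 EDTA/10 HEPES (mM), pH 7.4. Oocytes expressed rat GluN1/GluN2A or GluN1/GluN2B. […] Some GluN2A oocytes were BAPTA-loaded. 4–17 oocytes from 1–3 frogs.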

Series [4] addresses Glutamate NMDA receptor; Grin1/Grin2b (Rattus norvegicus, UniProt P35439+Q00960). Description: Positive allosteric modulation of recombinant rat GluN1a/GluN2B receptor expressed in Xenopus laevis oocytes assessed as increase in glycine/L-glutamate-induced channel current at 10 to 30 uM by two-electrode voltage clamp method relative to control. It is filed as cell-based. The essentials:
as §1

Series [5] concerns the target Glutamate NMDA receptor; Grin1/Grin2c (Rattus norvegicus, UniProt P35439+Q00961).
For series [6], the target named is Ionotropic glutamate receptor NMDA 1/2D (Rattus norvegicus, UniProt P35439+Q62645).

Chain of Glutamate NMDA receptor; Grin1/Grin2b (Q00960 whole entry, other chains not shown): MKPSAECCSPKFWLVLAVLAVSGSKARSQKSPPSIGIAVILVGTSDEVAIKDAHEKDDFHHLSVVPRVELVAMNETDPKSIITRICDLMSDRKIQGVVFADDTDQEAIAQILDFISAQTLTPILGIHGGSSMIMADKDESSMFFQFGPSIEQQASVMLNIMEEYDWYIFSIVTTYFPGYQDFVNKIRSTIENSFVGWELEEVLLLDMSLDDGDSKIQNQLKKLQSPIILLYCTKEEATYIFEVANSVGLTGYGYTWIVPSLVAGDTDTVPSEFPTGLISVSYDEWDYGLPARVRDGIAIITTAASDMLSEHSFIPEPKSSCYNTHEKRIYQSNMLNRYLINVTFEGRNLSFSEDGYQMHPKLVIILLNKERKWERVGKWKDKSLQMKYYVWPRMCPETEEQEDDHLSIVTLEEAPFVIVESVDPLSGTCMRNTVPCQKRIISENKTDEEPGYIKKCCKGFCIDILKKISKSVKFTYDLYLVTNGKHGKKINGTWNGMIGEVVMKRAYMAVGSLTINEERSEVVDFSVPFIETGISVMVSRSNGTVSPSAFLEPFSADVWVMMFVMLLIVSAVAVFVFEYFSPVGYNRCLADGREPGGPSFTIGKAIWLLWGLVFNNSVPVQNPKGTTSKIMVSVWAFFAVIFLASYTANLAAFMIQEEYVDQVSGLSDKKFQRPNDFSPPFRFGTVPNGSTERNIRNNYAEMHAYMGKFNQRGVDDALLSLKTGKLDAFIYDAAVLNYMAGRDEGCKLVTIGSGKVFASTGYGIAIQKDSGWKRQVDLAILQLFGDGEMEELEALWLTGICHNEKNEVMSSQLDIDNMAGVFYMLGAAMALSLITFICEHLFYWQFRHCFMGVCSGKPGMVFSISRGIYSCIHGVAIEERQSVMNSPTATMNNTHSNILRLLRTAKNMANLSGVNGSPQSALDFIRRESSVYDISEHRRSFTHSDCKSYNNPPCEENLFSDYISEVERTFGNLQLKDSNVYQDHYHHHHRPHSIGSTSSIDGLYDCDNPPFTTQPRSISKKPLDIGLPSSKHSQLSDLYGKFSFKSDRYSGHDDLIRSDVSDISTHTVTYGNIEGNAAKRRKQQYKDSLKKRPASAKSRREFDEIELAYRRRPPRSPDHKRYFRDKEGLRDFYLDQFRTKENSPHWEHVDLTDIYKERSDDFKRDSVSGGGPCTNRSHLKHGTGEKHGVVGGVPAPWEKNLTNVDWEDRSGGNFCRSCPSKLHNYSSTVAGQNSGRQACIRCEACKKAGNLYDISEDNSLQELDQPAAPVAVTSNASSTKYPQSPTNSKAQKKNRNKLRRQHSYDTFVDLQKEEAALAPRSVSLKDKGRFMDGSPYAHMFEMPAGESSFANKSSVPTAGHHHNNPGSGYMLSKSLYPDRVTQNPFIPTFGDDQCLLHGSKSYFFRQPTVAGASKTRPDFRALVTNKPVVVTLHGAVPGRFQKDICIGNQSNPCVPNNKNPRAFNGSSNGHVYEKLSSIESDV
Chain of Glutamate NMDA receptor; Grin1/Grin2a (Q00959 whole entry, other chains not shown): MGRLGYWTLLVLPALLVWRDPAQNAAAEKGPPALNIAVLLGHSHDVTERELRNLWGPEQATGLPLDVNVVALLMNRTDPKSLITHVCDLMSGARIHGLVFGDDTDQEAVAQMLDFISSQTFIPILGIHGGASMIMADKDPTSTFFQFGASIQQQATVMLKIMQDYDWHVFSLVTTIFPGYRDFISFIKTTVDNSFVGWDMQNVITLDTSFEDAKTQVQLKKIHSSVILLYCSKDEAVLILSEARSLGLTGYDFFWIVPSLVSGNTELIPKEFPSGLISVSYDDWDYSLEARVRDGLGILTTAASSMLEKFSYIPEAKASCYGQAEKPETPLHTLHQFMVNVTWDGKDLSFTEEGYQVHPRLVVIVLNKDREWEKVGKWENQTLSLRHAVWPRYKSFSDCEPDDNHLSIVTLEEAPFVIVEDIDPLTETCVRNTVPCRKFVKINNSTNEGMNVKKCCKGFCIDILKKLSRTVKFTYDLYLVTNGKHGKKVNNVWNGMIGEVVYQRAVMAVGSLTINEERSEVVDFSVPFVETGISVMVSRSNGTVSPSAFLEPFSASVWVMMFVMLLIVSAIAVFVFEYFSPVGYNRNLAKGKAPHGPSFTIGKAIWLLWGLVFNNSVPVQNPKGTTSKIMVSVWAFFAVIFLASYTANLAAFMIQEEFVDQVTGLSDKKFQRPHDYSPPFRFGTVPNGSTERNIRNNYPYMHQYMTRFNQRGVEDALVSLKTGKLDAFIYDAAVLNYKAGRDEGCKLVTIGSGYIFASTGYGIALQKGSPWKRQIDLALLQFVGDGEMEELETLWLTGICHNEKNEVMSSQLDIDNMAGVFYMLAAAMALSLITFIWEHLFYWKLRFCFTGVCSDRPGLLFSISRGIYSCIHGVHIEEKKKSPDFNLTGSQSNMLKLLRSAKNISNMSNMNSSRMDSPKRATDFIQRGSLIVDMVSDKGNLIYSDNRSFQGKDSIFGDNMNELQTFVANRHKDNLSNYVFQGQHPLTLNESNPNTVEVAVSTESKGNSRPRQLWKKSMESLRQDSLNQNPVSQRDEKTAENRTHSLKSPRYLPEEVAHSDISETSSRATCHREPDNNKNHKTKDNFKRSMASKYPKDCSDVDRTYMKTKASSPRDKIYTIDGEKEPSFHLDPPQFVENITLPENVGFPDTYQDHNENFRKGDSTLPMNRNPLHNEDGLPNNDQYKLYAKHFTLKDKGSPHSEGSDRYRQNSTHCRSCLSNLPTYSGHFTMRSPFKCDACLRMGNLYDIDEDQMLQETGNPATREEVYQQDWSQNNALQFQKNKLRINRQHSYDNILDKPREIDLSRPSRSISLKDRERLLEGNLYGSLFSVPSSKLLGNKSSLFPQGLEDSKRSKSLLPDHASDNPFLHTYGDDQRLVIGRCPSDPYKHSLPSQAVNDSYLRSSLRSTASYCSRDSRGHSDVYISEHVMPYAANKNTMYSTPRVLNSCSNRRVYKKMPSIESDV

Consider `COc1cc2c(cc1OC)C(COc1ncccn1)N(C(=O)c1cccc(C(F)(F)F)c1)CC2` (stereo not given), for which the %max in series [1] turned out to be 97%; in series [2], 95%. Also, the Activity result in series [3] and in series [4] was “Not Active” in each case.
In the case of `COc1ccc(OCC2c3ccc(OC)cc3CC(=O)N2CCCC(F)(F)F)cc1` (stereo not given), the values for the half-maximal effective concentration (EC50) in series [5] and in series [6] were 7940 nM and 20000 nM, respectively. Further, the figures for the %max in series [1] and in series [2] were 290% and 450%, respectively. The Activity entry in series [3] and in series [4] was “Not Active” throughout.
With `COc1cc2c(cc1OC)C(CO)N(C(=O)c1cccc(C(F)(F)F)c1)CC2` (stereo not given), the %max was found to be 98% in series [1] and 95% in series [2]. Further, the Activity entry in series [3] and in series [4] was “Not Active” throughout.
Consider `COc1ccc(OCC2c3ccc(OC)cc3CC(=O)N2CCc2c[nH]c3ccccc23)cc1` (stereo not given), for which the %max in series [1] and in series [2] was 85% in each case. Further, the Activity result in series [3] and in series [4] was “Not Active” each time.
As to `COc1ccc(OCC2c3sccc3CCN2C(=O)c2ccc(Cl)s2)cc1` (stereo not given), the EC50 in series [5] and in series [6] was 5010 nM each time. In addition, the %max in series [1] was determined as 290%; in series [2], 400%. Also, the Activity result in series [3] and in series [4] was “Not Active” each time.
As for `COc1ccc(OCC2c3cnn(C)c3CCN2C(=O)c2cccc(Cl)c2)cc1` (stereo not given), the values for the %max in series [1] and in series [2] were 210% and 220%, respectively. For the same compound, the Activity result in series [3] and in series [4] was “Not Active” throughout.
Consider `COc1ccc(OCC2c3ccc(OC)cc3CC(=O)N2Cc2c[nH]nn2)cc1` (stereo not given), for which the results for the %max in series [1] and in series [2] were 110% and 98%, respectively. Besides, the Activity result in series [3] and in series [4] was “Not Active” each time.
On to `COc1ccc(OCC2c3cccn3CC(=S)N2Cc2cccc(C(F)(F)F)c2)cc1` (stereo not given), for which the values for the %max in series [1] and in series [2] were 120% and 110%, respectively. The Activity result in series [3] and in series [4] was “Not Active” each time.
On to `COCCOCCN1C(=O)Cc2cc(OC)ccc2C1COc1ccc(OC)cc1` (stereo not given), for which the %max in series [1] was 98%; in series [2], 100%. For the same compound, the Activity result in series [3] and in series [4] was “Not Active” each time.
On to `COc1ccc(OCC2c3ccc(OC(C)C)cc3CC(=O)N2Cc2cccc(C(F)(F)F)c2)cc1` (stereo not given), for which the concentration for a half-maximal effect (EC50) in series [5] is 398 nM; in series [6], 631 nM. In addition, the results for the %max in series [1] and in series [2] were 280% and 310%, respectively. Besides, the Activity result in series [3] and in series [4] was “Not Active” throughout.
In the case of `COc1ccc(OCC2c3ccsc3CCN2C(=S)c2cccc(Cl)c2)cc1` (stereo not given), the %max turned out to be 97% in series [1] and 94% in series [2]. Further, the Activity entry in series [3] and in series [4] was “Not Active” throughout.
With `COc1ccc(OCC2c3sc(C)nc3CCN2C(=O)c2cccc(Cl)c2)cc1` (stereo not given), the %max in series [1] and in series [2] was 100% each time. The Activity entry in series [3] and in series [4] was “Not Active” each time.
In the case of `COc1ccc(OCC2c3ccc(OC(C)C)cc3CCN2C(=O)c2cccc(C(F)(F)F)c2)cc1` (stereo not given), the EC50 in series [5] was 1580 nM; in series [6], 2510 nM. The Activity entry in series [3] and in series [4] was “Not Active” each time.
`COc1ccc(OCC2c3cc(OC)c(OC)cc3CCN2C(=O)c2cccc(C(F)(F)F)c2)cc1` (stereo not given): the Activity entry in series [3] and in series [4] was “Not Active” throughout.
Consider `COc1ccc(OCC2c3ccc(OC(C)C)cc3CC(=O)N2Cc2cccc(F)c2)cc1` (stereo not given), for which the concentration giving a half-maximal response (EC50) in series [5] is 1000 nM; in series [6], 2000 nM. Also, the results for the %max in series [1] and in series [2] were 320% and 330%, respectively. For the same compound, the Activity in series [3] and in series [4] was 130% each time.
Consider `COc1ccc(OCC2c3occc3CCN2C(=O)c2cccc(Cl)c2)cc1` (stereo not given), for which the 50% effective concentration (EC50) in series [5] is 6310 nM; in series [6], 7940 nM. In addition, the %max in series [1] is 340%; in series [2], 470%. The Activity entry in series [3] and in series [4] was “Not Active” each time.
With `COc1ccc(OCC2c3sccc3CCN2C(=O)/C=C/C(F)(F)F)cc1` (stereo not given), the concentration giving a half-maximal response (EC50) in series [5] was 12600 nM; in series [6], 15800 nM. The %max in series [1] amounted to 290%; in series [2] it was 330%. Further, the Activity result in series [3] and in series [4] was “Not Active” each time.
With `CCCN1C(=O)Cc2cc(OC)ccc2C1COc1ccc(OC)cc1` (stereo not given), the %max in series [1] amounted to 97%; in series [2] it was 94%. For the same compound, the Activity result in series [3] and in series [4] was “Not Active” in each case.
On to `COc1ccc(OCC2c3ccc(OC(C)C)cc3CC(=O)N2Cc2cccc(Cl)c2)cc1` (stereo not given), for which the EC50 is 398 nM in series [5] and 501 nM in series [6]. The %max is 350% in series [1] and 370% in series [2]. Also, the Activity entry in series [3] and in series [4] was “Not Active” in each case.
Consider `COc1ccc(OCC2c3cc(OC)c(OC)cc3CCN2C(=O)c2cccc(Cl)c2)s1` (stereo not given), for which the %max was 100% in series [1] and 110% in series [2]. The Activity result in series [3] and in series [4] was “Not Active” in each case.
As to `COc1ccc(OCC2c3ccc(OC(C)C)cc3CCN2C(=O)c2cccc(F)c2)cc1` (stereo not given), the Activity entry in series [3] and in series [4] was “Not Active” in each case. For the same compound, the EC50 in series [6] was 7940 nM.
Consider `COc1cc2c(cc1OC)C(COc1ccccn1)N(C(=O)c1cccc(C(F)(F)F)c1)CC2` (stereo not given), for which the %max in series [1] was determined as 96%; in series [2] it was 97%. Further, the Activity entry in series [3] and in series [4] was “Not Active” in each case.
With `COc1ccc(OCC2c3ccc(OC(C)C)cc3CCN2C(=O)c2cccc(Cl)c2)cc1` (stereo not given), the %max in series [1] is 240%; in series [2], 250%. Moreover, the Activity result in series [3] and in series [4] was “Not Active” in each case. Besides, the EC50 in series [6] is 3160 nM.
As for `COc1ccc(OCC2c3ccc(OCC(C)C)cc3CCN2C(=O)c2cccc(Cl)c2)cc1` (stereo not given), the figures for the EC50 in series [5] and in series [6] were 1000 nM and 1260 nM, respectively. Besides, the Activity entry in series [3] and in series [4] was “Not Active” in each case.
For the compound `COc1cc2c(cc1OC)C(COC1CCOCC1)N(C(=O)c1cccc(C(F)(F)F)c1)CC2` (stereo not given), the values for the %max in series [1] and in series [2] were 100% and 95%, respectively. Also, the Activity result in series [3] and in series [4] was “Not Active” each time.
Take `COc1ccc(OCC2c3ccc(OC)cc3CC(=O)N2CCCN(C)C)cc1` (stereo not given): the %max in series [1] was determined as 110%; in series [2] it was 96%. Also, the Activity entry in series [3] and in series [4] was “Not Active” each time.
Consider `COc1cc2c(cc1OC)C(COc1cccnc1)N(C(=O)c1cccc(C(F)(F)F)c1)CC2` (stereo not given), for which the %max in series [1] was determined as 90%; in series [2], 88%. Further, the Activity result in series [3] and in series [4] was “Not Active” throughout.
